Measurements as given in ChEMBL document CHEMBL5653622 (Oncotarget, 2016).
The source made the active and inactive calls. The calls are words filed in the database; no cut-off is given here.

What was measured:
[1] = target: MAP kinase-activated protein kinase 3 (Homo sapiens) (UniProt Q16644); test: Inhibition of human MAPKAP-K3 assessed as remaining activity at 10 uM in presence of ATP by radiometric kinase assay relative to control
[2] = system: HT-29; test: Induction of cell cycle arrest in human HT-29 cells assessed as decrease in accumulation of cells at G0/G1 phase at 1 to 5 uM incubated for 24 hrs by BrdU and PI staining based flow cytometry analysis; type: functional; settings: dose 1-5 µM
Procedure, shortened: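 HT29 cells exposed for 24h, stained with bromodeoxyuridine and propidium iodide, and cell-cycle distribution measured by flow cytometry.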

[3] = target: Protein-tyrosine kinase 6 (Homo sapiens) (UniProt Q13882); test: Inhibition of human BRK assessed as remaining activity at 10 uM in presence of ATP by radiometric kinase assay relative to control
[4] = Plasma protein binding in nude mouse at 10 uM; type: ADME, cell-free
[5] = species: Homo sapiens; test: Inhibition of human AMPK at 10 uM in presence of ATP by radiometric kinase assay relative to control
[6] = Half life in BALB/C mouse plasma at 10 mg/kg, po by LC/MS-MS analysis; type: ADME, organism-based
Procedure, shortened: (§1)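 Female BALB/c mice received a single bolus of 10mg/kg, either i.v. or p.o. The oral vehicle was DPTW (10% DMSO, 20% PEG400, 5% Tween 80, 65% water). Plasma and spleen homogenates were extracted with methanol containing internal standards. Drug levels were measured by LC/MS-MS, and pharmacokinetic parameters were calculated from the concentration-time profiles.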

[7] = system: Mus musculus; test: In vivo inhibition of CHK1 in CRTac:Ncr-Fox1 athymic mouse xenografted with human Calu-6 cells assessed as inhibition of CHK1 phosphorylation on S296 at 150 mg/kg, po in presence of gemcitabine and carboplatin by Western blotting analysis; type: functional, organism-based
Procedure, shortened: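 Female CRTac:Ncr-Fox1(nu) athymic mice carried s.c. Calu6 xenografts. Tumors were taken 6h after the last inhibitor dose, lysed in CHAPS buffer, and immunoblotted with GAPDH as loading control.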

[8] = target: Serine/threonine-protein kinase TAO1 (Homo sapiens) (UniProt Q7L7X3); test: Inhibition of human TAO1 assessed as remaining activity at 10 uM in presence of ATP by radiometric kinase assay relative to control
[9] = target: Tyrosine-protein kinase Yes (Homo sapiens) (UniProt P07947); test: Inhibition of human YES1 assessed as remaining activity at 10 uM in presence of ATP by radiometric kinase assay relative to control
[10] = Cmax in BALB/C mouse spleen at 10 mg/kg, iv by LC/MS-MS analysis; type: ADME, organism-based
Procedure, shortened: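 Female BALB/c mice received a single 10mg/kg bolus i.v. or p.o. Plasma (and spleen homogenate) extracted with methanol containing internal standards. Concentrations were measured by LC/MS-MS and PK parameters calculated with modelling software.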

[11] = target: Dual specificity protein kinase CLK2 (Homo sapiens, UniProt P49760); test: Inhibition of human CLK2 assessed as remaining activity at 10 uM in presence of ATP by radiometric kinase assay relative to control
[12] = AUC (0 to infinity) in BALB/C mouse spleen at 10 mg/kg, iv by LC/MS-MS analysis; type: ADME, organism-based
[13] = target: Proto-oncogene tyrosine-protein kinase Src (Homo sapiens) (UniProt P12931); test: Inhibition of human Src assessed as remaining activity at 10 uM in presence of ATP by radiometric kinase assay relative to control
[14] = target: Serine/threonine-protein kinase BRSK1 (Homo sapiens) (UniProt Q8TDC3); test: Inhibition of human BRSK1 at 10 uM in presence of ATP by radiometric kinase assay relative to control
[15] = target: Mitogen-activated protein kinase 11 (Homo sapiens) (UniProt Q15759); test: Inhibition of human p38b MAPK assessed as remaining activity at 10 uM in presence of ATP by radiometric kinase assay relative to control
[16] = target: Cyclin-dependent kinase 1 (Homo sapiens) (UniProt P06493); test: Inhibition of human CDK1 by DELFIA assay
[17] = target: Ribosomal protein S6 kinase alpha-1 (Homo sapiens, UniProt Q15418); test: Inhibition of human RSK1 at 10 uM in presence of ATP by radiometric kinase assay relative to control
[18] = target: Serine/threonine-protein kinase Sgk1 (Homo sapiens) (UniProt O00141); test: Inhibition of human SGK1 assessed as remaining activity at 10 uM in presence of ATP by radiometric kinase assay relative to control
[19] = Toxicity in CRTac:Ncr-Fox1 mouse xenografted with human HT-29 cells assessed as body weight at 12.5 mg/kg, po administered for 16 days in presence of gemcitabine relative to control; type: organism-based; settings: in vivo, 384 h, time 16 day
[20] = target: Aurora kinase B (Homo sapiens) (UniProt Q96GD4); test: Inhibition of human AuroraB assessed as remaining activity at 10 uM in presence of ATP by radiometric kinase assay relative to control
[21] = target: Aurora kinase A (Homo sapiens) (UniProt O14965); test: Inhibition of human AuroraA assessed as remaining activity at 10 uM in presence of ATP by radiometric kinase assay relative to control
[22] = target: MAP kinase-interacting serine/threonine-protein kinase 2 (Homo sapiens) (UniProt Q9HBH9); test: Inhibition of human MNK2 assessed as remaining activity at 10 uM in presence of ATP by radiometric kinase assay relative to control
[23] = Half life in BALB/C mouse spleen at 10 mg/kg, po by LC/MS-MS analysis; type: ADME, organism-based; procedure, shortened: as §1
[24] = target: Inhibitor of nuclear factor kappa-B kinase subunit beta (Homo sapiens) (UniProt O14920); test: Inhibition of human IKKb assessed as remaining activity at 10 uM in presence of ATP by radiometric kinase assay relative to control
[25] = system: Mus musculus; test: In vivo inhibition of CHK1 in CRTac:Ncr-Fox1 athymic mouse xenografted with human Calu-6 cells assessed as inhibition of CHK1 phosphorylation on S296 at 150 mg/kg, po in presence of gemcitabine and carboplatin by ELISA analysis; type: functional, organism-based
[26] = target: Serine/threonine-protein kinase PAK 5 (Homo sapiens) (UniProt Q9P286); test: Inhibition of human PAK5 assessed as remaining activity at 10 uM in presence of ATP by radiometric kinase assay relative to control
[27] = target: Ephrin type-B receptor 4 (Homo sapiens) (UniProt P54760); test: Inhibition of human EPH-B4 assessed as remaining activity at 10 uM in presence of ATP by radiometric kinase assay relative to control
[28] = target: Vascular endothelial growth factor receptor 2 (Homo sapiens, UniProt P35968); test: Inhibition of VEGFR2 (unknown origin) by FRET based Z-LYTE kinase assay
[29] = Tmax in BALB/C mouse spleen at 10 mg/kg, iv by LC/MS-MS analysis; type: ADME, organism-based

MAP kinase-activated protein kinase 3 (Homo sapiens), sequence (Q16644 whole entry, looked up): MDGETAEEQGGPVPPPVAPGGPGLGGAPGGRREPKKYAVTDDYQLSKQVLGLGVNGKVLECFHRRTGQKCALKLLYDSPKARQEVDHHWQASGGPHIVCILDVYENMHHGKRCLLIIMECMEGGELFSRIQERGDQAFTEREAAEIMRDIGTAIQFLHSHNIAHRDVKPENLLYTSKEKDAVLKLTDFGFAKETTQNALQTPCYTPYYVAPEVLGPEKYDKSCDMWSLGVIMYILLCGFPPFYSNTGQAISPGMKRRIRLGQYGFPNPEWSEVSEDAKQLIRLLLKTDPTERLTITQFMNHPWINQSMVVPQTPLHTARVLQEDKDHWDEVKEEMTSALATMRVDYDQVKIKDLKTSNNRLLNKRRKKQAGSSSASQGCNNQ
Protein-tyrosine kinase 6 (Homo sapiens), sequence (Q13882 whole entry, looked up): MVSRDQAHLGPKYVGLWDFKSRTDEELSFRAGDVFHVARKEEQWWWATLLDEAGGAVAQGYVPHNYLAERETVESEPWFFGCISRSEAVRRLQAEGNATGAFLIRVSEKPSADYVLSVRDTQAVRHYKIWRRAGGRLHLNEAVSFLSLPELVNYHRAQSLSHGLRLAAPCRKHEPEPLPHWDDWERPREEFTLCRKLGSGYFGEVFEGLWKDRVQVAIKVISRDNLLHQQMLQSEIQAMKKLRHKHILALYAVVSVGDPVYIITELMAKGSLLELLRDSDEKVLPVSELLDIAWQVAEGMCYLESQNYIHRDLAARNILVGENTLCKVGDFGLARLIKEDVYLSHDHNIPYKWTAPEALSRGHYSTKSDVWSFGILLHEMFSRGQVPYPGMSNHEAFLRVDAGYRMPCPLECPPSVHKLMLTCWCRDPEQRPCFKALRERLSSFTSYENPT
Mitogen-activated protein kinase 11 (Homo sapiens), sequence (Q15759 whole entry): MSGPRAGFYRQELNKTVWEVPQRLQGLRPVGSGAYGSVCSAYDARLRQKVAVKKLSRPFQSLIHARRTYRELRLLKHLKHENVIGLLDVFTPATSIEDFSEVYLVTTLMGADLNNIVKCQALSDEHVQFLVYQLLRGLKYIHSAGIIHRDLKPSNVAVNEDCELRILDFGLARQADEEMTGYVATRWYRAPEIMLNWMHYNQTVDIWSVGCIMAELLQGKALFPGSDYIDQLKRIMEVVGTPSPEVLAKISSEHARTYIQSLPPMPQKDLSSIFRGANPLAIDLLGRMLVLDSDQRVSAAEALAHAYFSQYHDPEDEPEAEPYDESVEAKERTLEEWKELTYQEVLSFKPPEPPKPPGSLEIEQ
Inhibitor of nuclear factor kappa-B kinase subunit beta (Homo sapiens), sequence (O14920 whole entry): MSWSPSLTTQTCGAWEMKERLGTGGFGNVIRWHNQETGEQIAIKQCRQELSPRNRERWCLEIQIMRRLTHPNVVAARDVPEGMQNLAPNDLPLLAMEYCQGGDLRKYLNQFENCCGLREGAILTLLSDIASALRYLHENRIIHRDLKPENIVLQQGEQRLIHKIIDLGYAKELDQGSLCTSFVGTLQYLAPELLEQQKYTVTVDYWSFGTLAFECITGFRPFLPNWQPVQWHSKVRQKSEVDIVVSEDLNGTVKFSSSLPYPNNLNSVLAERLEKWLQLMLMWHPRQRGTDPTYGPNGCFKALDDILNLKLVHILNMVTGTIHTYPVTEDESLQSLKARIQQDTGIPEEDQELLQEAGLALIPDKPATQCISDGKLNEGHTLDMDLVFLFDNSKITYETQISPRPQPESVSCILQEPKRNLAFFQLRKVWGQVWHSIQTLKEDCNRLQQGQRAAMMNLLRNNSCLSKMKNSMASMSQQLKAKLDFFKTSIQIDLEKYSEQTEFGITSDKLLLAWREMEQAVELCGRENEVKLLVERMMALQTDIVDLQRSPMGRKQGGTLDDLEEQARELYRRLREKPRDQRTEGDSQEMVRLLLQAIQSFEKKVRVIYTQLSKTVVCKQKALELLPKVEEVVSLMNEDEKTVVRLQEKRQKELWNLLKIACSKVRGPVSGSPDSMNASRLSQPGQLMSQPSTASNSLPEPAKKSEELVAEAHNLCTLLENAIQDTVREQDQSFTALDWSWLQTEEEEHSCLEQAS
Cyclin-dependent kinase 1 (Homo sapiens), sequence (P06493 whole entry, looked up): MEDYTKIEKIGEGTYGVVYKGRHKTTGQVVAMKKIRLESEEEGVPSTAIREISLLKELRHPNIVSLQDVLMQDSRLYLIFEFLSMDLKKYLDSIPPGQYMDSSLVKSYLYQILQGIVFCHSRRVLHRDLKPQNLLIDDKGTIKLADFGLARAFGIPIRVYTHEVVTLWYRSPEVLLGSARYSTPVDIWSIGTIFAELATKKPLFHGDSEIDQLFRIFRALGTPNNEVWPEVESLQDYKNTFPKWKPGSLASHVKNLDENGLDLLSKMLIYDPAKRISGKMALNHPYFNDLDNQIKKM
Proto-oncogene tyrosine-protein kinase Src (Homo sapiens), sequence (P12931 2-536 limits assumed): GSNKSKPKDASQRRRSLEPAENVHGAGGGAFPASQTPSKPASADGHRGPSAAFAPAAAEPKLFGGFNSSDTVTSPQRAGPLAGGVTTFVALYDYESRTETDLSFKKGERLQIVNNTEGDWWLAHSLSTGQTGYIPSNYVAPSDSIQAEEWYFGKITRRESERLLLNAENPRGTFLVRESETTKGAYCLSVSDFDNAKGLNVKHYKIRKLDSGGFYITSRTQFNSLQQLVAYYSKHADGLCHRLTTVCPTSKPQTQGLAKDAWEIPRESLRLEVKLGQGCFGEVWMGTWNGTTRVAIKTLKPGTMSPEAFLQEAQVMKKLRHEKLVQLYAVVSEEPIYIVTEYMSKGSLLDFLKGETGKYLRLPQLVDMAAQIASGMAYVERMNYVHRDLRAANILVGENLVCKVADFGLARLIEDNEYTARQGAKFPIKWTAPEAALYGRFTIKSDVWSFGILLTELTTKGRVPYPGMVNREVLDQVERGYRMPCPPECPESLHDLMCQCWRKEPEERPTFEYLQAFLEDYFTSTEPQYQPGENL
Serine/threonine-protein kinase BRSK1 (Homo sapiens), sequence (Q8TDC3 whole entry): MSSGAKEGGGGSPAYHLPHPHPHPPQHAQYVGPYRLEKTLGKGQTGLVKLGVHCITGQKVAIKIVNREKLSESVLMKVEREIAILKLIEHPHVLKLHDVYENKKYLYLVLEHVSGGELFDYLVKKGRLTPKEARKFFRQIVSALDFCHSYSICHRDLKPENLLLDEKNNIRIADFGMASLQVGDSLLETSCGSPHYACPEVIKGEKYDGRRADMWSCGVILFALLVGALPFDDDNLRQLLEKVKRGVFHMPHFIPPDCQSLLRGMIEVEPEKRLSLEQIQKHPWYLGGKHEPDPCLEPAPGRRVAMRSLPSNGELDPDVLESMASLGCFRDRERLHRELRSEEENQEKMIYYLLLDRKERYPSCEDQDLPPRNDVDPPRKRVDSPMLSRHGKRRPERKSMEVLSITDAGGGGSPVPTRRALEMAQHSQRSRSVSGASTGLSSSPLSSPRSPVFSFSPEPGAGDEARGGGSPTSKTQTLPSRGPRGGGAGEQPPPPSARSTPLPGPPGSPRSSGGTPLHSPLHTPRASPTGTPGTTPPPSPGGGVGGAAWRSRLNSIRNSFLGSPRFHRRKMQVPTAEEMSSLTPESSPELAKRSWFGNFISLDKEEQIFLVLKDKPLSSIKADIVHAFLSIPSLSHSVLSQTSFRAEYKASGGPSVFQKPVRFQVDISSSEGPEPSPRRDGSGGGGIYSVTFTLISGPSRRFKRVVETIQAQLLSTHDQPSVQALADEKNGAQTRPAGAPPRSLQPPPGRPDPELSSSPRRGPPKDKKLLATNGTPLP
Ephrin type-B receptor 4 (Homo sapiens), sequence (P54760 whole entry): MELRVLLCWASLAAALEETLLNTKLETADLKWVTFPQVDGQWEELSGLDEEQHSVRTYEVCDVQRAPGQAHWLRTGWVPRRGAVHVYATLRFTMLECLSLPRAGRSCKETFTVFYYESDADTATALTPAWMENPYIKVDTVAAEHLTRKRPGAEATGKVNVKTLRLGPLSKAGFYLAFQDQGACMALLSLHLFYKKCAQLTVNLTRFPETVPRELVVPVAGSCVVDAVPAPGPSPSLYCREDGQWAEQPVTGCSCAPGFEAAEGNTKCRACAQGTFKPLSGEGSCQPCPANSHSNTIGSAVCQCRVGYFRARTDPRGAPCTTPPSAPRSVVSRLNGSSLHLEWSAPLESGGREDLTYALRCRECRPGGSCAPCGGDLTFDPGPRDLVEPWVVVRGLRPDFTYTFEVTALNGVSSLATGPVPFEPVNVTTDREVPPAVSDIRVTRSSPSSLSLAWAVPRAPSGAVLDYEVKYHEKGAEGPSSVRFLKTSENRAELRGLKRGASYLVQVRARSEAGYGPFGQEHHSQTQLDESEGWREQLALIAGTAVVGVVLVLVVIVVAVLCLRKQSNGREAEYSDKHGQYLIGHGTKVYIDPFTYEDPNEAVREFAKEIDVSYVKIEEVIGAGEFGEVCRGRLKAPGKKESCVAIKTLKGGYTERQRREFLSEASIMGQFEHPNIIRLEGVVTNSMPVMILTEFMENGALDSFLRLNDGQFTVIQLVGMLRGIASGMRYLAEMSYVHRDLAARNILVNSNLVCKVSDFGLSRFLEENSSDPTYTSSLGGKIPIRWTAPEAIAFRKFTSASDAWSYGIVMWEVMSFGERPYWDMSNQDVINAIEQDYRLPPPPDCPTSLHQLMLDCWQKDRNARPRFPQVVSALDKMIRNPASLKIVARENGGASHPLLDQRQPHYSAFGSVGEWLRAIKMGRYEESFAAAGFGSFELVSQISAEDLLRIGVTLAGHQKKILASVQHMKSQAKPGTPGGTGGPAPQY
MAP kinase-interacting serine/threonine-protein kinase 2 (Homo sapiens), sequence (Q9HBH9 whole entry, looked up): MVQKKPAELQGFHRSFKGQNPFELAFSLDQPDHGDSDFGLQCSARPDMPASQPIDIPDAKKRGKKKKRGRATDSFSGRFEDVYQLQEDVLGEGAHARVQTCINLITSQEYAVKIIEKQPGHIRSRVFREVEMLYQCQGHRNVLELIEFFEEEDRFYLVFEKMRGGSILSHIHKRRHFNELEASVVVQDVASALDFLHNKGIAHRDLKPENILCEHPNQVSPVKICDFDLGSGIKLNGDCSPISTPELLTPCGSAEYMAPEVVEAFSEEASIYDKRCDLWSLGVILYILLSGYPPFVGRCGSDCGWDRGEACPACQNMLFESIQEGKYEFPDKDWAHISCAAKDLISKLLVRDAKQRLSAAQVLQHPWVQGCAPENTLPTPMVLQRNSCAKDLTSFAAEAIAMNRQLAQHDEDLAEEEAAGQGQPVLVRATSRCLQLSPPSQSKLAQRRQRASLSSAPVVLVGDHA

Activity [1]: 114%
Activity [3]: 108%
PPB [4]: 75.6%
inhibition [5]: 68%
half-life [6]: 2.85 h
Activity [8]: 54%
Activity [9]: 65%
Cmax [10]: 44.7 µM
Activity [11]: 6%
AUC(0-inf) [12]: 262 µM·h
Activity [13]: 93%
inhibition [14]: 88%
Activity [15]: 90%
IC50 [16]: 2440 nM
inhibition [17]: 93%
Activity [18]: 87%
Activity [20]: 26%
Activity [21]: 75%
Activity [22]: 75%
half-life [23]: 3.11 h
Activity [24]: 91%
Activity [26]: 70%
Activity [27]: 81%
IC50 [28]: 2100 nM
Tmax [29]: 0.5 h
SMILES: N#Cc1cnc(Nc2cc(NC[C@H]3CNCCO3)c(C(F)(F)F)cn2)cn1 [SRA-737]
Activity [2]: Active
inhibition [7]: Active
Activity [19]: 97.5%
inhibition [25]: Active
